In ChEMBL document CHEMBL4689842, “EUbOPEN Chemogenomics Library wave 1” (2021):

System: HEK-293T
Experiment: Multiplex assay against HEK293T;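 as to Population Tubulin-Different-Phenotype (%): share of the cells with healthy nuclei that show this phenotype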
Assay type: toxicity, cell-based
Details: human
Procedure, shortened: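 Tubulin, mitochondrial-mass and membrane-permeability phenotypes are per cents of healthy-nucleus cells. Cells were gated by CellPathfinder machine learning into Hoechst high-intensity objects or normal cells, normal cells into healthy, pyknosed or fragmented nuclei, and pyknosed cells into mitotic or apoptotic. Before that, live cells stained at seeding with Hoechst33342, BioTracker Green Microtubule Cytoskeleton Dye, MitoTracker Red and Annexin V Alexa Fluor 680 were imaged on a CQ1 microscope at 37°C and 5% CO2 after compound addition.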

[1] = 12 h, 1 µM, compound concentration 1 uM, replicate 1
[2] = 12 h, 1 µM, compound concentration 1 uM, replicate 2
[3] = 12 h, 10 µM, compound concentration 10 uM, replicate 1
[4] = 12 h, 10 µM, compound concentration 10 uM, replicate 2
[5] = 24 h, 1 µM, compound concentration 1 uM, replicate 1
[6] = 24 h, 1 µM, compound concentration 1 uM, replicate 2
[7] = 24 h, 10 µM, compound concentration 10 uM, replicate 1
[8] = 24 h, 10 µM, compound concentration 10 uM, replicate 2
[9] = 48 h, 1 µM, compound concentration 1 uM, replicate 1
[10] = 48 h, 1 µM, compound concentration 1 uM, replicate 2
[11] = 48 h, 10 µM, compound concentration 10 uM, replicate 1
[12] = 48 h, 10 µM, compound concentration 10 uM, replicate 2

With `CC(C)NC(=O)N1CC[C@H](NC2=Nc3cc(F)ccc3N(CC(F)F)c3ccc(Cl)cc32)C1` the “Population Apoptotic (%)” value [1] was 42%, the “Population Fragmented Nuclei (%)” value [1] was 19% and the “Population Healthy Nuclei (%)” value [1] was 34%. For the same compound, the “Population Hoechst High Intensity Objects (%)” value [1] was 18%, the “Population Membrane Permeable-Phenotype (%)” value [1] was 4% and the “Population Mitochondria Different-Phenotype (%)” value [1] was 78%. For the same compound, the “Population Mitotic Cells (%)” value [1] was 57%, the “Population Normal (%)” value [1] was 81% and the “Population Pyknosed Nuclei (%)” value [1] was 46%. For the same compound, the “Population Tubulin-Different-Phenotype (%)” value [1] was 34%, the “Total Cell Count” value [1] was 170 and the “Population Apoptotic (%)” value [2] was 8%. For the same compound, the “Population Fragmented Nuclei (%)” value [2] was 4%, the “Population Healthy Nuclei (%)” value [2] was 47% and the “Population Hoechst High Intensity Objects (%)” value [2] was 3%. The “Population Membrane Permeable-Phenotype (%)” value [2] was 13%, the “Population Mitochondria Different-Phenotype (%)” value [2] was 24% and the “Population Mitotic Cells (%)” value [2] was 91%. For the same compound, the “Population Normal (%)” value [2] was 96%, the “Population Pyknosed Nuclei (%)” value [2] was 47% and the “Population Tubulin-Different-Phenotype (%)” value [2] was 25%. The “Total Cell Count” value [2] was 304, the “Population Apoptotic (%)” value [3] was 53% and the “Population Fragmented Nuclei (%)” value [3] was 24%. The “Population Healthy Nuclei (%)” value [3] was 38%, the “Population Hoechst High Intensity Objects (%)” value [3] was 22% and the “Population Membrane Permeable-Phenotype (%)” value [3] was 4%. For the same compound, the “Population Mitochondria Different-Phenotype (%)” value [3] was 91%, the “Population Mitotic Cells (%)” value [3] was 46% and the “Population Normal (%)” value [3] was 77%. For the same compound, the “Population Pyknosed Nuclei (%)” value [3] was 37%, the “Population Tubulin-Different-Phenotype (%)” value [3] was 79% and the “Total Cell Count” value [3] was 163. The “Population Apoptotic (%)” value [4] was 20%, the “Population Fragmented Nuclei (%)” value [4] was 6% and the “Population Healthy Nuclei (%)” value [4] was 53%. The “Population Hoechst High Intensity Objects (%)” value [4] was 5%, the “Population Membrane Permeable-Phenotype (%)” value [4] was 10% and the “Population Mitochondria Different-Phenotype (%)” value [4] was 48%. For the same compound, the “Population Mitotic Cells (%)” value [4] was 79%, the “Population Normal (%)” value [4] was 94% and the “Population Pyknosed Nuclei (%)” value [4] was 40%. For the same compound, the “Population Tubulin-Different-Phenotype (%)” value [4] was 57%, the “Total Cell Count” value [4] was 170 and the “Population Apoptotic (%)” value [5] was 37%. For the same compound, the “Population Fragmented Nuclei (%)” value [5] was 20%, the “Population Healthy Nuclei (%)” value [5] was 39% and the “Population Hoechst High Intensity Objects (%)” value [5] was 20%. The “Population Membrane Permeable-Phenotype (%)” value [5] was 0%, the “Population Mitochondria Different-Phenotype (%)” value [5] was 75% and the “Population Mitotic Cells (%)” value [5] was 62%. For the same compound, the “Population Normal (%)” value [5] was 79%, the “Population Pyknosed Nuclei (%)” value [5] was 39% and the “Population Tubulin-Different-Phenotype (%)” value [5] was 32%. For the same compound, the “Total Cell Count” value [5] was 178, the “Population Apoptotic (%)” value [6] was 15% and the “Population Fragmented Nuclei (%)” value [6] was 4%. For the same compound, the “Population Healthy Nuclei (%)” value [6] was 69%, the “Population Hoechst High Intensity Objects (%)” value [6] was 3% and the “Population Membrane Permeable-Phenotype (%)” value [6] was 8%. For the same compound, the “Population Mitochondria Different-Phenotype (%)” value [6] was 13%, the “Population Mitotic Cells (%)” value [6] was 84% and the “Population Normal (%)” value [6] was 96%. For the same compound, the “Population Pyknosed Nuclei (%)” value [6] was 25%, the “Population Tubulin-Different-Phenotype (%)” value [6] was 25% and the “Total Cell Count” value [6] was 367. For the same compound, the “Population Apoptotic (%)” value [7] was 58%, the “Population Fragmented Nuclei (%)” value [7] was 17% and the “Population Healthy Nuclei (%)” value [7] was 32%. The “Population Hoechst High Intensity Objects (%)” value [7] was 25%, the “Population Membrane Permeable-Phenotype (%)” value [7] was 0% and the “Population Mitochondria Different-Phenotype (%)” value [7] was 94%. The “Population Mitotic Cells (%)” value [7] was 41%, the “Population Normal (%)” value [7] was 74% and the “Population Pyknosed Nuclei (%)” value [7] was 50%. The “Population Tubulin-Different-Phenotype (%)” value [7] was 69%, the “Total Cell Count” value [7] was 161 and the “Population Apoptotic (%)” value [8] was 37%. The “Population Fragmented Nuclei (%)” value [8] was 9%, the “Population Healthy Nuclei (%)” value [8] was 58% and the “Population Hoechst High Intensity Objects (%)” value [8] was 2%. The “Population Membrane Permeable-Phenotype (%)” value [8] was 6%, the “Population Mitochondria Different-Phenotype (%)” value [8] was 71% and the “Population Mitotic Cells (%)” value [8] was 62%. The “Population Normal (%)” value [8] was 97%, the “Population Pyknosed Nuclei (%)” value [8] was 32% and the “Population Tubulin-Different-Phenotype (%)” value [8] was 61%. The “Total Cell Count” value [8] was 169, the “Population Apoptotic (%)” value [9] was 48% and the “Population Fragmented Nuclei (%)” value [9] was 22%. For the same compound, the “Population Healthy Nuclei (%)” value [9] was 37%, the “Population Hoechst High Intensity Objects (%)” value [9] was 21% and the “Population Membrane Permeable-Phenotype (%)” value [9] was 0%. The “Population Mitochondria Different-Phenotype (%)” value [9] was 32%, the “Population Mitotic Cells (%)” value [9] was 51% and the “Population Normal (%)” value [9] was 78%. For the same compound, the “Population Pyknosed Nuclei (%)” value [9] was 40%, the “Population Tubulin-Different-Phenotype (%)” value [9] was 28% and the “Total Cell Count” value [9] was 189. The “Population Apoptotic (%)” value [10] was 17%, the “Population Fragmented Nuclei (%)” value [10] was 5% and the “Population Healthy Nuclei (%)” value [10] was 84%. The “Population Hoechst High Intensity Objects (%)” value [10] was 3%, the “Population Membrane Permeable-Phenotype (%)” value [10] was 4% and the “Population Mitochondria Different-Phenotype (%)” value [10] was 4%. The “Population Mitotic Cells (%)” value [10] was 82%, the “Population Normal (%)” value [10] was 96% and the “Population Pyknosed Nuclei (%)” value [10] was 10%. The “Population Tubulin-Different-Phenotype (%)” value [10] was 25%, the “Total Cell Count” value [10] was 580 and the “Population Apoptotic (%)” value [11] was 70%. For the same compound, the “Population Fragmented Nuclei (%)” value [11] was 28%, the “Population Healthy Nuclei (%)” value [11] was 39% and the “Population Hoechst High Intensity Objects (%)” value [11] was 19%. For the same compound, the “Population Membrane Permeable-Phenotype (%)” value [11] was 8%, the “Population Mitochondria Different-Phenotype (%)” value [11] was 74% and the “Population Mitotic Cells (%)” value [11] was 29%. For the same compound, the “Population Normal (%)” value [11] was 80%, the “Population Pyknosed Nuclei (%)” value [11] was 32% and the “Population Tubulin-Different-Phenotype (%)” value [11] was 62%. The “Total Cell Count” value [11] was 181, the “Population Apoptotic (%)” value [12] was 48% and the “Population Fragmented Nuclei (%)” value [12] was 8%. The “Population Healthy Nuclei (%)” value [12] was 63%, the “Population Hoechst High Intensity Objects (%)” value [12] was 2% and the “Population Membrane Permeable-Phenotype (%)” value [12] was 5%. The “Population Mitochondria Different-Phenotype (%)” value [12] was 46%, the “Population Mitotic Cells (%)” value [12] was 51% and the “Population Normal (%)” value [12] was 97%. For the same compound, the “Population Pyknosed Nuclei (%)” value [12] was 28%, the “Population Tubulin-Different-Phenotype (%)” value [12] was 61% and the “Total Cell Count” value [12] was 219.
